Source: PubChem (ICCB-Longwood Screening Facility, Harvard Medical School)
A selection: hits, their analogues and other compounds. The true share with any hit is near 0.3%.
Ab BasE inh – blocks the Acinetobacter baumannii siderophore enzyme BasE; AID 485350; purified BasE, fluorescence polarization binding displacement; 0.1% of 84,000 active; inhibition, % (test concentration not listed); in the data active = inhibition above about 25%, passing the limit was not always enough;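 note: 0% = negative plate control signal and 100% = positive plate control signal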
LANA-nucl inh – inhibitors of KSHV LANA binding to nucleosomes | 0.3% of 51,000 active | z-score (concentration not given with the values) | FITC-LANA1-23 / chicken nucleosome fluorescence polarization; hits give low values;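 active = both repeat wells score below -2 in polarization z-score versus plate sample wells, excluding overly bright wells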
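test system = FITC-LANA peptide and chicken nucleosomes | amount = 240 nM purified chicken nucleosomes (480 nM peptide binding sites), final | reagent = 50 nM FITC-LANA1-23 probe | medium = TEN-BT buffer, pH 7.5 | doses = single compound addition by pin transfer, 100 nL per well | timing = 10–45 min, room temperature | detection = fluorescence polarization | repeats = duplicate plates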
* marks the source's active call; other numbers are inactive results; . = no result shown.

SMILES	Ab BasE inh	LANA-nucl inh
COc1ccc(C2C(C(N)=O)C(=O)NC(O)(c3ccccc3)C2C#N)cc1 (stereo unspecified)	1.9	-2.34*
COc1cc(/C=N/NC(=O)c2ccccc2-n2cccc2)ccc1O	1.8	.
COc1cccc2c1C(=O)c1c(O)c3c(c(O)c1C2=O)C[C@@](O)(C(=O)CO)C[C@@H]3OC1C[C@H](N)[C@H](O)[C@H](C)O1 (stereo partly specified)	.	-7.53*
CC(C)C(C(=O)O)N1C(=O)/C(=C/C=C/c2ccco2)SC1=S (stereo unspecified)	24.1	0.004
S=c1[nH]nc(CCCOc2ccc(Cl)cc2Cl)o1	3.0	1.07
O=C(O)c1ccc(C2SCCCS2)cc1	0.6	.
COCCn1c(SCC(=O)NCc2ccc3c(c2)OCO3)nnc1-c1c[nH]c2ccccc12	0.5	-2.16*
O=C1/C(=C\C=C\c2ccco2)SC(=S)N1NS(=O)(=O)c1ccccc1	40.5*	-0.518
N=c1c2c(F)cccc2ncn1NC(=O)c1ccncc1	1.7	0.0815
CCCN1CC=C2C(C#N)=C(N)C(C#N)(C#N)C(c3ccc(F)cc3F)C2C1 (stereo unspecified)	31.2	-4.5*
CCOc1ccc(C(C)(C)C)cc1S(=O)(=O)Nc1cccnc1	-0.2	-0.84
Nc1ccccc1C(=O)NCC(=O)O	2.9	.
CCn1c(=O)cc(OCC(=O)O)c2ccccc21	1.9	-1.07
COc1ccc(N/N=C(\C#N)C(=O)Nc2ccccc2C(=O)O)cc1Cl	79.6*	.
Clc1ccc(OCCCc2nc(-c3cccnc3)n[nH]2)c(Cl)c1	46.3*	.
Oc1ccc(/C=N/NC(=S)Nc2ccc(Cl)cc2Cl)c(O)c1O	33.9*	.
NCCSc1nnc2c(n1)[nH]c1ccccc12	1.3	0.247
COC(=O)c1ccc(CNC(=O)C2CC2C)cc1 (stereo unspecified)	1.9	.
COc1ccccc1-n1cnc2cc(NCc3ccncc3)ccc21	32.3*	0.494
COc1cc(/C=N/NC(=O)c2cc(C3CC3)[nH]n2)ccc1O	49.2*	0.328
O=C(O)CC(C(=O)O)C1SC(=O)NC1=O (stereo unspecified)	-2.3	.
COCCn1cnc2c1c(=O)n(CC(O)c1ccccc1)c(=O)n2CC(C)C (stereo unspecified)	1.5	.
CCCOc1ccc(C2C3CN(CC)CC=C3C(C#N)=C(N)C2(C#N)C#N)cc1OC (stereo unspecified)	1.9	-1.63
O=C(CCCc1c[nH]c2ccccc12)N1CCN(S(=O)(=O)Cc2ccccc2)CC1	3.1	.
CCN1CCCC1CNCC(O)COc1ccc(C)cc1 (stereo unspecified)	1.8	.
SMILES	Ab BasE inh	LANA-nucl inh
CCCCn1cnc2cc(NCc3ccncc3)ccc21	12.8	-0.392
c1ccc2c(c1)sc1nnc(Sc3ncnc4sc5c(c34)CCCC5)n12	1.0	.
Cc1cc2c3c([nH]c2cc1S(=O)(=O)NCCc1ccco1)CCCC3=O	2.0	0.352
CN1CCN(CCCNC(=O)Cc2ccc(NC(=O)N3CCSc4ncccc43)cc2)CC1	-0.8	.
CCNc1cc(NCC)c2noc3c2c1C(=O)c1ccccc1-3	2.8	-0.064
O=C(O)CN1CCCC1=O	-1.5	-0.215
CS(=O)(=O)N1CCN(C2CCCCC2)CC1	-0.7	0.115
O=C(Cc1ccccc1)OCc1nnc(-c2ccccc2)o1	-2.9	0.177
O=C(NC1=NCCS1)c1ccc(S(=O)(=O)N2CCc3ccccc3C2)cc1	-0.5	.
CCn1c(=O)cc(OCC(=O)Nc2cccnc2)c2ccccc21	25.4*	-0.195
O=C(N/N=C1\CCS(=O)(=O)c2ccc(F)cc21)c1ccc(O)cc1	55.1*	.
Cc1ccc(NC(=O)/C(C#N)=N/Nc2ccc(C(=O)O)cc2)c(C)c1	3.9	.
CCCC(C)C(=O)Nc1ccc(-c2nc3ccccc3o2)cc1 (stereo unspecified)	1.0	-2.25*
CCCn1nc(NS(C)(=O)=O)c2cc3ccccc3nc21	0.9	-0.978
CC1=C(C(=O)Nn2cnc3cccc(F)c3c2=N)Sc2ccccc2N1	35.6*	.
O=C(NCCOc1ccc2c(c1)OCO2)C1CCN(C(=O)NC2CCCCC2)CC1	1.1	-0.98
Cn1c(=O)c2c(SCC(=O)Nc3ccccc3C(F)(F)F)ccnc2n(C)c1=O	-0.7	-2.13*
CCCn1c(SCC(=O)Nc2ccccc2C(F)(F)F)nnc1-c1ccoc1C	-2.2	-1.04
CCCOc1cccc2ccccc12	1.7	-0.254
CC(C)(C)c1nc2ccc(N)cc2[nH]1	1.5	-0.126
N#C/C(=C/c1ccc(-c2cc(C(=O)O)ccc2Cl)o1)C(=O)NCCc1c[nH]c2ccccc12	30.8*	-0.032
O=C1CSc2sc(=S)sc2S1	28.2*	.
Cc1ccc2c(c1)-c1onc(C(=O)N(Cc3ccco3)CC3CCCO3)c1CO2 (stereo unspecified)	1.3	-0.976
CC1=CC(C)=NC2Nc3c(C)cc(C)cc3C(=N)C12 (stereo unspecified)	5.1	-2.24*
CC(C)(C)N/N=C/c1ccc(O)c(O)c1O	4.6	.
SMILES	Ab BasE inh	LANA-nucl inh
CC(C)C(=O)Nc1cccc(-c2nc3ccccc3o2)c1	1.4	0.634
O=S(=O)(Nc1ccccc1)C(F)(F)F	1.3	.
Cc1ccc(N2C(=O)c3cccc4c(N5CCN(C)CC5)ccc(c34)C2=O)c2cccnc12	26.6*	-2.79*
COc1ccc(-c2cc(C(=O)N3CCOCC3)c3c(-c4ccc(Cl)cc4)[nH]nc3n2)cc1	-5.8	1.93
CCc1nc2ccc(C(=O)N3CCCCCC3)cc2nc1CC	0.7	.
O=C(CCc1nc2cccnc2n1-c1ccccc1)NCc1ccc(CN2CCOCC2)o1	-0.2	0.477
CC1=C(C(=O)Nc2ccc(CC(=O)NCc3ccc4c(c3)OCO4)cc2)SCCO1	-1.5	0.159
O=C(O)CCC(C(=O)O)N1C(=O)/C(=C/C=C/c2ccco2)SC1=S (stereo unspecified)	9.4	-2.17*
O=c1[nH][nH]c(=S)n1-c1cccc(F)c1	-3.4	-0.282
CC1CCCC(C)N1C(=O)CN1CCC(N2CCCCC2)CC1 (stereo unspecified)	0.8	0.409
O=C(N/N=C1/CCS(=O)(=O)c2ccc(F)cc21)c1ccccn1	-0.6	.
N#C/C(=C\c1ccc(-c2cc(C(F)(F)F)ccc2Cl)o1)C(=O)O	0.2	.
COC(=O)CC1SC(=O)NC1=S (stereo unspecified)	32.0	-5.15*
CCCN(Cc1nnc(-c2ccccc2Cl)o1)C(=O)Cc1coc2cc(C)c(C)cc12	-1.9	.
O=C(CCc1c[nH]c2ccccc12)OCc1nnc(-c2ccccc2)o1	2.3	-2.13*
Cc1occc1-c1nnc(SCC(=O)NCc2ccc3c(c2)OCO3)n1CC(C)C	1.2	-1.09
O=C(O)c1cc(-c2ccc(O)c(O)c2)nc2n[nH]c(-c3ccc(F)cc3)c12	41.5*	-0.265
CCOC(=O)c1c2ccc(O)cc2n2ccccc12	.	-6.99*
O=C(NN1C(=O)/C(=C\C=C\c2ccco2)SC1=S)c1ccccc1O	20.7	1.59
O=C(CC1SC(=O)NC1=O)Nc1ccccc1NC(=O)CC1SC(=O)NC1=O (stereo unspecified)	1.3	0.0525
CC(OC(=O)c1ccccn1)C(=O)N1CCc2ccccc21 (stereo unspecified)	-1.4	.
Oc1ccc(C2SCCS2)cc1	53.2*	.
COc1ccc(C2CC(=O)N3C(=C2C#N)SCC3(O)c2ccccc2)cc1 (stereo unspecified)	-5.6	2.24
CCOC(=O)c1c(C)n(C)c2ccc(O)cc12	0.3	-0.103
CC(=O)OCCNc1cc(Cl)c2noc3c2c1C(=O)c1ccccc1-3	8.2	-3.71*
